Laboratory results from ChEMBL document CHEMBL4411328, “Synthesis and Structural/Functional Characterization of Selective M14 Metallocarboxypeptidase Inhibitors Based on Phosphinic Pseudopeptide Scaffold: Implications on the Design of Specific Optical Probes” (J Med Chem, 2019).
The source made the active and inactive calls. The rule behind the calls is not given here.

Assays:
[1] = target: T1, Carboxypeptidase A1 (Homo sapiens) (UniProt P15085); assay: Inhibition of human CPA1 peptide degradation activity at 5 to 500 nM using neurotensin peptide as substrate preincubated for 2 hrs followed by substrate addition and measured up to 7 hrs by MALDI-TOF/TOF spectrometry
T1 sequence (whole entry): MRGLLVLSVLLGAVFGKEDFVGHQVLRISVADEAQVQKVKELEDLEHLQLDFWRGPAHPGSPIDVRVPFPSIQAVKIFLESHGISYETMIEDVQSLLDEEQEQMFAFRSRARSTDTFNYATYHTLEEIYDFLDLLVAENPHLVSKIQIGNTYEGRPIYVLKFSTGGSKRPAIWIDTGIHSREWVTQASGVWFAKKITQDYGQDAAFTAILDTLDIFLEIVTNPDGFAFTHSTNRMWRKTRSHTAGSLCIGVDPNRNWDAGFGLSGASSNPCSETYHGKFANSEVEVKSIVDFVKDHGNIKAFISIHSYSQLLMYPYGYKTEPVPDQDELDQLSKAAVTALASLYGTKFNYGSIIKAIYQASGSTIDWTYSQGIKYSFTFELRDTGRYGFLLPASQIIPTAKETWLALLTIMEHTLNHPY
In short: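 Human CPA1 (20nM) digested the model peptide neurotensin over a 0-7h time course, with no inhibitor or with inhibitor at 5 and 500nM. Samples were taken at intervals and analyzed by MALDI-TOF MS.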

Homo sapiens = species on record: Homo sapiens; assay: Inhibition of pepsin (unknown origin) at 1 nM to 1 mM using H-Leu-Ser-p-nitro-Phe-Nle-Ala-Leu-OMe peptide as substrate preincubated for 45 mins measured at 30 sec intervals for 15 mins by UV/vis-spectrophotometry
In short: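 Pepsin 1.0x10-8 M with 2.0x10-4 M LSPNP substrate in 100 mM acetate pH 4.4, monitored at 310 nm. Inhibitor preincubated with enzyme 45 min at 37 °C; initial velocities over 15 min at 30-sec intervals; triplicate.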

HeLa = assay: Cytotoxicity against human HeLa cells by fluorescence confocal microscopy; assay type: cell-based
[2] = target: Mast cell carboxypeptidase A (Rattus norvegicus, UniProt P21961); assay: Inhibition of rat CPA3 using AAFP as substrate preincubated for 45 mins measured at 30 sec intervals for 15 mins by UV/vis-spectrophotometry
In short: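 Enzyme, inhibitor and buffer preincubated 45 min at 37 °C, then substrate added. Read at 355 nm every 30 sec for 15 min as initial velocities, in triplicate.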

HEK-293T = assay: Cytotoxicity against HEK293T cells by fluorescence confocal microscopy; assay type: cell-based; conditions: human
[3] = target: Carboxypeptidase N catalytic chain (Homo sapiens) (UniProt P15169); assay: Inhibition of human CPN at 1 nM to 1 mM using N-(3-[2-furyl]acryloyl)-alanyl-lysine-OH as substrate preincubated for 45 mins measured at 30 sec intervals for 15 mins by UV/vis-spectrophotometry
In short: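 hCPN at 2.0x10-9 M with 2.0x10-4 M FAAK substrate in 20 mM Tris-HCl pH 7.5, 100 mM NaCl, followed at 330 nm. Enzyme and inhibitor preincubated 45 min at 37 °C before substrate. Initial velocities read every 30 sec over 15 min, triplicate.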

Papain (Carica papaya) = Papain (Carica papaya) (UniProt P00784); assay: Inhibition of papaya papain at 1 nM to 1 mM using L-pyroglutamyl-Lphenylalanyl-L-leucine-p-nitroanilide peptide as substrate preincubated for 45 mins measured at 30 sec intervals for 15 mins by UV/vis-spectrophotometry
In short: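 Papain 4.5x10-8 M, PFLNA substrate 4.0x10-4 M, buffer 100 mM phosphate pH 6.5, 100 mM KCl, 0.1 mM EDTA, 3 mM DTT, 0.05% w/v Brij-35; read at 414 nm. 45 min preincubation at 37 °C with inhibitor; initial velocities, 30-sec reads for 15 min, triplicate.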

[4] = target: Macrophage metalloelastase (Homo sapiens, UniProt P39900); assay: Inhibition of human MMP12 using fluorogenic Mca-Pro-Leu-Gly-Leu-Dpa-Ala-Arg-NH2 peptide as substrate preincubated for 45 mins measured at 30 sec intervals for 15 mins by UV/vis-spectrophotometry
In short: (§1)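 MMPs at nanomolar level with fluorogenic Mca-Pro-Leu-Gly-Leu-Dpa-Ala-Arg-NH2 substrate in 50 mM Tris-HCl pH 6.8, 10 mM CaCl2. Enzyme, inhibitor and buffer preincubated 45 min at 37 °C, then substrate added; initial velocities from 30-sec reads over 15 min, in triplicate.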

[5] = target: Carboxypeptidase B2 (Homo sapiens) (UniProt Q96IY4); assay: Inhibition of human TAFI at 1 nM to 1 mM using AAFA as substrate preincubated for 45 mins measured at 30 sec intervals for 15 mins by UV/vis-spectrophotometry
In short: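 Absorbance at 355 nm. Preincubation 45 min at 37 °C with inhibitor before substrate addition. Initial velocities from 30-sec reads over 15 min; triplicates.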

[6] = target: Mast cell carboxypeptidase A (Homo sapiens) (UniProt P15088); assay: Binding affinity to CPA3 expressing human HeLa cells assessed as compound co-localization with CPA3 at 1 to 5 uM treated for 6 hrs followed by cell wash and measured by DAPI-staining based fluorescence confocal microscopy
In short: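 HeLa cells with cytoplasmic hCPA3 expression were treated 6 h with the fluorescent probe at 1 or 5 µM, washed, then imaged by fluorescence confocal microscopy for internalization and co-localization with CPA3.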

[7] = target: Matrix metalloproteinase-9 (Homo sapiens, UniProt P14780); assay: Inhibition of human MMP9 using fluorogenic Mca-Pro-Leu-Gly-Leu-Dpa-Ala-Arg-NH2 peptide as substrate preincubated for 45 mins measured at 30 sec intervals for 15 mins by UV/vis-spectrophotometry; in short: as §1
[8] = target: Cytosolic carboxypeptidase 1 (Homo sapiens) (UniProt Q9UPW5); assay: Inhibition of human CCP1 at 1 nM to mM using tubulin as substrate preincubated for 45 mins measured at 30 sec intervals for 15 mins by UV/vis-spectrophotometry
In short: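 hCCP1 or hCCP6 at 1.0x10-6 g with tubulin (12.5x10-5 g) as substrate in 20 mM Tris-HCl pH 7.5, 100 mM NaCl. Enzyme, inhibitor and buffer preincubated 45 min at 37 °C before substrate addition; run in triplicate.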

Mast cell carboxypeptidase A, sequence (P21961 whole entry): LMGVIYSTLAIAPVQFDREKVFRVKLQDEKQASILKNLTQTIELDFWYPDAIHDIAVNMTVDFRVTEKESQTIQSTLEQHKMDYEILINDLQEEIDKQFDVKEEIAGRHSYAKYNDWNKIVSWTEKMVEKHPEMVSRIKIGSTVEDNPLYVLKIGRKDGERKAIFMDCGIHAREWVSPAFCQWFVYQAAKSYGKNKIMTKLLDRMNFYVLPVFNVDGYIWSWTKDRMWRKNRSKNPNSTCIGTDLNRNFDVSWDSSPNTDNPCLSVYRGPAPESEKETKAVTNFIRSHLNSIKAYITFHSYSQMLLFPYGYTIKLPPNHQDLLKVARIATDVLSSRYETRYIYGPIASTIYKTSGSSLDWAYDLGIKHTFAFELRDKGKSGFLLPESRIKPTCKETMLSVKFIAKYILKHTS
Carboxypeptidase B2 (Homo sapiens), sequence (Q96IY4 whole entry): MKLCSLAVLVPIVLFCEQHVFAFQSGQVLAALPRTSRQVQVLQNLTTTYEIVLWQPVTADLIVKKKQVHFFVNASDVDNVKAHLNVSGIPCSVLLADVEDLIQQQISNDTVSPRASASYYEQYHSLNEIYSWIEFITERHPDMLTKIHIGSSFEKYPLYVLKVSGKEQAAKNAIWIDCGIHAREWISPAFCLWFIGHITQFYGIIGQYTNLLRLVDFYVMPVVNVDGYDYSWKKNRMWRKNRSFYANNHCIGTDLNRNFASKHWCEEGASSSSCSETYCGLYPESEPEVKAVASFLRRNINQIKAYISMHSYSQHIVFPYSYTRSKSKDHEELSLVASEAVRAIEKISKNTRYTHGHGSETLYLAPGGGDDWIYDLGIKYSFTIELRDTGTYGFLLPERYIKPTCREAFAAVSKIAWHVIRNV
Carboxypeptidase N catalytic chain (Homo sapiens), sequence (P15169 whole entry): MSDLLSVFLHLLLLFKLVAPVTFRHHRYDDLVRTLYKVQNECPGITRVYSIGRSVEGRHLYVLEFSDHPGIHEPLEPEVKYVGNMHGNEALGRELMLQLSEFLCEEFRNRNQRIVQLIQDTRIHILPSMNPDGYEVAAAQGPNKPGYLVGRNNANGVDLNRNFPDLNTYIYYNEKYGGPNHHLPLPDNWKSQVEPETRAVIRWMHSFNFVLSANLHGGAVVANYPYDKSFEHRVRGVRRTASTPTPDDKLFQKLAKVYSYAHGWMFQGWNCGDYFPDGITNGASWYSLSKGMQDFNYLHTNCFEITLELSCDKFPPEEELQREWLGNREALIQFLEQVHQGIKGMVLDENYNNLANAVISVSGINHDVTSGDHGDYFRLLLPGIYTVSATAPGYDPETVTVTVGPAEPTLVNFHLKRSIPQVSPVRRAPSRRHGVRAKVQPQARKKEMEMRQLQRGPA
Papain (Carica papaya), sequence (P00784 whole entry): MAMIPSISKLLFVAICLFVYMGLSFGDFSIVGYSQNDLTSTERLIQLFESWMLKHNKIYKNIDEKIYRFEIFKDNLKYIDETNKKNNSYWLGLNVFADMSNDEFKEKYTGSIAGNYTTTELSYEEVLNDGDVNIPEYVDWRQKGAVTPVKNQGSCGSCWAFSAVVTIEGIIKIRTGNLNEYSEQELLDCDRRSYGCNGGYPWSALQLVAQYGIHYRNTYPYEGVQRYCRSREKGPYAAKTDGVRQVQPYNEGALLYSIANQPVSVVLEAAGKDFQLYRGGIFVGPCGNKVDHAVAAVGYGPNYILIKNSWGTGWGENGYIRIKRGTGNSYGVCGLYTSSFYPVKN
Cytosolic carboxypeptidase 1 (Homo sapiens), sequence (Q9UPW5 whole entry): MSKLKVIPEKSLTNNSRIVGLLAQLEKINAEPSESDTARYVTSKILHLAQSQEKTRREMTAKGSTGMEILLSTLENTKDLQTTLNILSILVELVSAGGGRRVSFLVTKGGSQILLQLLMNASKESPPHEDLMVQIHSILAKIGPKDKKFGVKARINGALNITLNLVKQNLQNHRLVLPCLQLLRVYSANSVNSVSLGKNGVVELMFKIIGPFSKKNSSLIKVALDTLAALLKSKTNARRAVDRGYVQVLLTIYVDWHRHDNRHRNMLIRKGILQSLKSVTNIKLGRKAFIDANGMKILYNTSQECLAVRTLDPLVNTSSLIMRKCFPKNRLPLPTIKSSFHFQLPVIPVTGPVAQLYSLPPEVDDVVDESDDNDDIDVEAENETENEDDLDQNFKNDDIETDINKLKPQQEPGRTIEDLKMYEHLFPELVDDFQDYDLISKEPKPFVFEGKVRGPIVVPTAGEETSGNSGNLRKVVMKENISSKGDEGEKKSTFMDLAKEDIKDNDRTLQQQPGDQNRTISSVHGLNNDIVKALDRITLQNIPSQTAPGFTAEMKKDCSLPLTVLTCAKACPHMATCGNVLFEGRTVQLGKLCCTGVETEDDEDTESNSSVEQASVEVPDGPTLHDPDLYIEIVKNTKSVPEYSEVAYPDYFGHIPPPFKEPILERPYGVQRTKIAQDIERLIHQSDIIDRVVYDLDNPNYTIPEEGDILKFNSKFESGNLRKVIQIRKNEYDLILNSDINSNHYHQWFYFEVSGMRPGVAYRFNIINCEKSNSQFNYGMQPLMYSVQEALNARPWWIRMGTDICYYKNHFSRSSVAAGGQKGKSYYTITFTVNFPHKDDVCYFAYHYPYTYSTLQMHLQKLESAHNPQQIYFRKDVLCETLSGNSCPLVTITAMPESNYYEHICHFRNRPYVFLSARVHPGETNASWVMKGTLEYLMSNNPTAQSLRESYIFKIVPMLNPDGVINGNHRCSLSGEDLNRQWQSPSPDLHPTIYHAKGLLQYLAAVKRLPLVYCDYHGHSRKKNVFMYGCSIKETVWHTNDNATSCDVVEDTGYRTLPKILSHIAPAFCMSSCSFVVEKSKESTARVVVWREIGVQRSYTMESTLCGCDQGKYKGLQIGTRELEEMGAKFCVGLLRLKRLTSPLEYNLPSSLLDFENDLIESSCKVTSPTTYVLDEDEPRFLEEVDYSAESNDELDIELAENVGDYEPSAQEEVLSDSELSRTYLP
Macrophage metalloelastase, sequence (P39900 whole entry): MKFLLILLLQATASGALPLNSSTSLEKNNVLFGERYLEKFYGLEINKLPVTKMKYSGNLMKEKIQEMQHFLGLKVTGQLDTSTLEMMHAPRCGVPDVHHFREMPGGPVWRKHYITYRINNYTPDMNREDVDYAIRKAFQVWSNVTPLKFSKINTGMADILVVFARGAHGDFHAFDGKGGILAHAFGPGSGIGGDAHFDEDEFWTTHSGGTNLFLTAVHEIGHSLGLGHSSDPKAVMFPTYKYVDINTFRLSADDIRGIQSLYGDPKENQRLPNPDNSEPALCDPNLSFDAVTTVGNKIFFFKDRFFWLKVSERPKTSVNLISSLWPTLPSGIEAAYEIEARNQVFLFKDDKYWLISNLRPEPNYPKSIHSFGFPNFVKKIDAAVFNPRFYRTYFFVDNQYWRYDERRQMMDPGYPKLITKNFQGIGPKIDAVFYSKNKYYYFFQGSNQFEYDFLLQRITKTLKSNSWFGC
Matrix metalloproteinase-9, sequence (P14780 whole entry): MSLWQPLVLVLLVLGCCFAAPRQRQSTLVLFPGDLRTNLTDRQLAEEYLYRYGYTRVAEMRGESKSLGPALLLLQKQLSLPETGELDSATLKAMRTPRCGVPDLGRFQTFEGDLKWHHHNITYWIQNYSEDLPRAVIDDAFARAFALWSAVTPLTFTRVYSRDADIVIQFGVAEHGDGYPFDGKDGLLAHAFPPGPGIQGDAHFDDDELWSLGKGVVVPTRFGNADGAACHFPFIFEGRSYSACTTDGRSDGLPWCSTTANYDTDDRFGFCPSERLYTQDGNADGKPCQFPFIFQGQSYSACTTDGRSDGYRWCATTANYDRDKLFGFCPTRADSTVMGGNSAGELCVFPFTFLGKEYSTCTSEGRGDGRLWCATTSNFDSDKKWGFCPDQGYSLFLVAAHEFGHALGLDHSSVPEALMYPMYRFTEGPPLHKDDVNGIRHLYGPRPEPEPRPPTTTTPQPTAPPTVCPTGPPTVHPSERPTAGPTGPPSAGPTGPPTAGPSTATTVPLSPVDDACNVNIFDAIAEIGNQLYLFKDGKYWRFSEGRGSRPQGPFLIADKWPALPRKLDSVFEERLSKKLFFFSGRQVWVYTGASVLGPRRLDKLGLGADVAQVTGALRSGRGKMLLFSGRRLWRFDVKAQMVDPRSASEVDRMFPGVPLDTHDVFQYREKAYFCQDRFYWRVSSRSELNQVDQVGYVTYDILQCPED
Mast cell carboxypeptidase A (Homo sapiens), sequence (P15088 whole entry): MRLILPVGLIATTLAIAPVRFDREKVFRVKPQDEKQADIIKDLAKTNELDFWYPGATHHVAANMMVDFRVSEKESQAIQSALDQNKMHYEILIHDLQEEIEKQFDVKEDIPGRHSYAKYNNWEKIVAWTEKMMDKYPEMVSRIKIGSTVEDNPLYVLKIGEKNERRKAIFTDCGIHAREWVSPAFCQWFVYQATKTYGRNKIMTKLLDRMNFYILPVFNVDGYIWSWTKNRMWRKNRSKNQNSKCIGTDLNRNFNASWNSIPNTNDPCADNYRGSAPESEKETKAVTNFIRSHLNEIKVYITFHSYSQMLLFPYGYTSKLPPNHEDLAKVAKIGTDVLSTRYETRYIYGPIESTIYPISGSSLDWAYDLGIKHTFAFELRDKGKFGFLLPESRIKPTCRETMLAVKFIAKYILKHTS

Row | SMILES | inhibition [1] | inhibition (Homo sapiens) | Activity (HeLa) | Ki [2] | Activity (HEK-293T) | inhibition [3] | inhibition (Papain (Carica papaya)) | Ki [4] | inhibition [5] | Activity [6] | Ki [7] | inhibition [8]
1 | CC(=O)N[C@@H](Cc1ccc(O)cc1)C(=O)N[C@@H](C)P(=O)(O)C[C@@H](CCc1ccccc1)C(=O)O | Active |  |  |  |  |  |  |  |  |  |  | 
2 | C[C@H](NC(=O)[C@H](Cc1ccc(O)cc1)NC(=O)COCCOCCNC(=O)CCOCCOCCOCCNC(=O)CCc1ccc(C(=C\C=C2\N(CCCCS(=O)(=O)O)c3ccc4c(S(=O)(=O)[O-])cc(S(=O)(=O)O)cc4c3C2(C)C)/C=C/C2=[N+](CCCCS(=O)(=O)O)c3ccc4c(S(=O)(=O)O)cc(S(=O)(=O)O)cc4c3C2(C)C)cc1)P(=O)(O)C[C@@H](CCc1ccccc1)C(=O)O |  | inactive | Non-Toxic | 0.017 nM | Non-Toxic | inactive | inactive | 1340 nM | inactive | Active | 2590 nM | inactive
